We go through 1 compound from ChEMBL document CHEMBL2150901, “Synthesis and biological activity of tricyclic cycloalkylimidazo-, pyrimido- and diazepinopurinediones” (Eur J Med Chem, 2011).

Molecules are shown by their SMILES. Active and inactive are the calls of the source. The rule behind the calls is not given here.

For data set [1], the system named is Rattus norvegicus. Put plainly: Anticonvulsant activity in Sprague-Dawley albino rat assessed as protection against maximal electroshock-induced seizures at 30 mg/kg, po after 1 hr. The class given is functional, organism-based. Also on record: dose 30 mg/kg. The essentials: (§1)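 Male Sprague-Dawley albino rats (100–150 g), groups of 4. Oral suspension in 0.5% methylcellulose/water. Protection assessed by maximal electroshock or subcutaneous pentylenetetrazole; motor impairment by rotorod. Time points 0.25–4 h. Value is protected (or toxic)/tested animals.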
In general terms: The maximal electroshock test induces tonic seizures with an electrical stimulus.

Data set [2] concerns Rattus norvegicus. Put plainly: Anticonvulsant activity in Sprague-Dawley albino rat assessed as protection against subcutaneous pentylenetetrazole-induced seizures at 50 mg/kg, po after 0.25 hrs. It is filed as functional, organism-based. Details: dose 50 mg/kg. The essentials: as §1
In data set [3] the test system is Rattus norvegicus. Put plainly: Neurotoxicity in Sprague-Dawley albino rat assessed as minimal motor impairment at 30 mg/kg, po after 0.5 hrs by rotorod test. The class given is toxicity, organism-based. Details: dose 30 mg/kg, route oral. The note with it: in vivo. The essentials:
as §1
A general note: In the rotarod test animals must keep their balance on a rotating rod.

Data set [4] has as its target Adenosine receptor A2a (Homo sapiens, UniProt P29274). As to the kind of experiment: Antagonist activity human recombinant adenosine A2A receptor expressed in CHO cells assessed as inhibition of NECA-mediated [3H]cAMP accumulation after 15 mins by liquid scintillation counting. It is filed as functional, cell-based. The essentials: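 Stably transfected CHO cells (human A2A), 200,000 cells/well, washed and preincubated 2 h at 37 °C in HBSS (pH 7.3) with 1 U/ml adenosine deaminase. Ro20-1724 (final 40 µM) added for 15 min. NECA dilutions ± a single test concentration in HBSS with 5% DMSO, in triplicate, for 15 min. Hot-lysis; cAMP quantified by [3H]cAMP competition against a standard curve; three separate experiments.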
(Changes in cAMP serve as a functional read-out for many G protein-coupled receptors.)

The subject of data set [5] is Mus musculus. Put plainly: Anticonvulsant activity in F1 albino mouse assessed as protection against subcutaneous pentylenetetrazole-induced seizures at 100 mg/kg, ip after 0.5 hrs. The class given is functional, organism-based. Also on record: dose 100 mg/kg. Put shortly:
(§2)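 Male albino F-1 mice (18–25 g), groups of 1–5 (rotorod 2–8). Compound given ip as a suspension in 0.5% methylcellulose at 30, 100 and 300 mg/kg. Seizures by maximal electroshock or subcutaneous pentylenetetrazole; neurotoxicity by rotorod. Read at 0.5 and 4 h, with some at 0.25, 1 and 2 h. Value is the minimum active dose, with protected (or toxic)/tested animals.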

Data set [6] concerns Rattus norvegicus. Put plainly: Neurotoxicity in Sprague-Dawley albino rat assessed as minimal motor impairment at 30 mg/kg, po after 1 hr by rotorod test. The class given is toxicity, organism-based. Details: dose 30 mg/kg, route oral. The note with it: in vivo. The essentials:
as §1

Data set [7] deals with Mus musculus. Put plainly: Neurotoxicity in F1 albino mouse assessed as minimal motor impairment at 300 mg/kg, ip after 1 hr by rotorod test. It is filed as toxicity, organism-based. Also on record: dose 300 mg/kg, route intraperitoneal. The note with it: in vivo. The essentials:
as §2

The test system of data set [8] is Rattus norvegicus. As to the kind of experiment: Neurotoxicity in Sprague-Dawley albino rat assessed as minimal motor impairment at 30 mg/kg, po after 4 hrs by rotorod test. It is filed as toxicity, organism-based. Details: dose 30 mg/kg, route oral. The note with it: in vivo. The essentials: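 Male Sprague-Dawley albino rats (100–150 g), groups of 4, dosed orally with a suspension in 0.5% methylcellulose/water. Neurotoxicity was scored as minimal motor impairment on the rotorod at 0.25, 0.5, 1 and 4 h. Results are reported as animals showing toxicity per animals tested.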

In data set [9] the test system is Mus musculus. As to the kind of experiment: Anticonvulsant activity in F1 albino mouse assessed as protection against maximal electroshock-induced seizures at 300 mg/kg, ip after 4 hrs. Also on record: dose 300 mg/kg. It is filed as functional, organism-based. Put shortly: as §2
Data set [10] addresses T1, Adenosine receptor A2b (Homo sapiens, UniProt P29275).
T1 sequence (P29275 whole entry): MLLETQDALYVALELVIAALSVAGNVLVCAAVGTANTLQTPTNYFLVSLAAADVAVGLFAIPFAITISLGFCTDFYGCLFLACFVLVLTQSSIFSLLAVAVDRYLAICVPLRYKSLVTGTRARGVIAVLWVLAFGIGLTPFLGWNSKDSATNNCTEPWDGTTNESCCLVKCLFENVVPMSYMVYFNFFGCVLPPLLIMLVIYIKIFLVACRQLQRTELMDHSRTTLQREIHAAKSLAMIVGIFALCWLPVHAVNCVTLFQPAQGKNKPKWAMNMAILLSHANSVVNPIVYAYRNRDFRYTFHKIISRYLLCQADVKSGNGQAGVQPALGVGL
As to the kind of experiment: Displacement of [3H]ZM241385 from human adenosine A2B receptor expressed in CHO cells. The class given is cell-based.

For data set [11], the system named is Mus musculus. As to the kind of experiment: Anticonvulsant activity in F1 albino mouse assessed as protection against maximal electroshock-induced seizures at 300 mg/kg, ip after 1 hr. It is filed as functional, organism-based. Details: dose 300 mg/kg. Put shortly:
as §2

Sequence of Adenosine receptor A2a (P29274 whole entry): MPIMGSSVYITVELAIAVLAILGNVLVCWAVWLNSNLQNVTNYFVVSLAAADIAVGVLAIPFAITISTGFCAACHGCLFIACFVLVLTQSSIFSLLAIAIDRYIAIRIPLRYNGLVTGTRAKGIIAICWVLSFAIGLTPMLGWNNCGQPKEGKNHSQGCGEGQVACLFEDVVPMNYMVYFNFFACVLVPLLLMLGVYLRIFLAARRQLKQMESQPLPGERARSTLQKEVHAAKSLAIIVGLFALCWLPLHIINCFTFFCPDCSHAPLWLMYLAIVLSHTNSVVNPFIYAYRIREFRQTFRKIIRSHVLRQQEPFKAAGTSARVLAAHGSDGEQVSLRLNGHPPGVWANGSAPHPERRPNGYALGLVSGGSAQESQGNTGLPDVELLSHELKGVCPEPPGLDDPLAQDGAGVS

Regarding `Cn1c(=O)c2c(nc3n2CCCN3CC2CC2)n(C)c1=O`, the result in [1], in [2], in [9] and in [11] was inactive. Also, the Activity result in [3], in data set [6], in data set [7] and in [8] was “Non-toxic” in each case. The Kb – broadly, the equilibrium dissociation constant of an antagonist, usually derived from a functional assay – in data set [4] was determined as 0.22 µM. In addition, the outcome in data set [5] was Active. The inhibition constant (Ki) (commonly a measure of affinity in units of concentration, obtained from inhibition or displacement) in data set [10] is 12.5 µM.
